Data from ChEMBL document CHEMBL4808178 (J Med Chem, 2021).
Activity calls are given as the source filed them. The rule behind the calls is not given here.

Experiments:
[1] = test system: HCT-116; assay: Induction of cell cycle arrest in human HCT116 cells assessed as accumulation at G2/M phase at 20 uM after 24 hrs by propidium iodide-staining based flow cytometry (reference value: 14.67%); assay type: functional
[2] = Tmax in Sprague-Dawley rat at 25 mg/kg, po measured up to 48 hrs by LC-MS/MS analysis; assay type: ADME, organism-based; details: in vivo
Outline: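 Overnight-fasted male SD rats (250−270 g, n = 3/group), single oral 25 mg/kg in 5% CMC-Na (reference sodium salt in phosphate buffer); plasma at 0.25–48 h (12 timepoints), stored −40 °C; LC−MS/MS with internal-standard calibration 3–3000 ng/mL; parameters fitted by model.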

[3] = target: Glycogen synthase kinase-3 beta (Homo sapiens) (UniProt P49841); assay: Inhibition of GSK3beta phosphorylation at serine 9 in human HCT-116 cells after 24 hrs by Western blot analysis; assay type: cell-based; details: dose 5-20 µM
Outline: (§1)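 HCT-116 cells at 2 × 10⁵ cells/mL in DMEM/10% FBS, grown 12 h at 37 °C, then treated 24 h (vehicle DMSO). Lysates quantified by BCA, run on 10% SDS-PAGE, PVDF transfer, blocked in 5% milk/TBST, primary antibodies 4 °C overnight, HRP secondary 2 h, chemiluminescent detection; normalized to β-actin, n = 3.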

[4] = test system: PC-3; assay: Cytotoxicity against human PC3 cells assessed as reduction in cell viability incubated for 72 hrs by MTT assay; assay type: functional, cell-based; details: PC-3, 72 h
Outline: (§2)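 About 5 × 10³ cells/well, seeded overnight at 37 °C, 5% CO₂, in DMEM or RPMI-1640 with 10% FBS and antibiotics. DMSO-dissolved compounds diluted in medium, exposure 72 h.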

[5] = test system: T-24; assay: Cytotoxicity against human T24 cells assessed as reduction in cell viability incubated for 72 hrs by MTT assay; assay type: functional, cell-based; details: T-24, 72 h; outline: as §2
[6] = test system: HCT-116; assay: Induction of apoptosis in human HCT116 cells assessed as down regulation of pro-caspase 9 level at 20 uM incubated for 24 hrs by Western blot analysis; assay type: functional, cell-based; outline: as §1
[7] = target: T1, Aldehyde dehydrogenase 1A1 (Homo sapiens) (UniProt P00352); assay: Inhibition of ALDH1A1 in human HCT116 cells at 20 uM after 24 hrs by aldefluor staining based fluorescence analysis; assay type: cell-based; details: HCT-116
T1 sequence (whole entry): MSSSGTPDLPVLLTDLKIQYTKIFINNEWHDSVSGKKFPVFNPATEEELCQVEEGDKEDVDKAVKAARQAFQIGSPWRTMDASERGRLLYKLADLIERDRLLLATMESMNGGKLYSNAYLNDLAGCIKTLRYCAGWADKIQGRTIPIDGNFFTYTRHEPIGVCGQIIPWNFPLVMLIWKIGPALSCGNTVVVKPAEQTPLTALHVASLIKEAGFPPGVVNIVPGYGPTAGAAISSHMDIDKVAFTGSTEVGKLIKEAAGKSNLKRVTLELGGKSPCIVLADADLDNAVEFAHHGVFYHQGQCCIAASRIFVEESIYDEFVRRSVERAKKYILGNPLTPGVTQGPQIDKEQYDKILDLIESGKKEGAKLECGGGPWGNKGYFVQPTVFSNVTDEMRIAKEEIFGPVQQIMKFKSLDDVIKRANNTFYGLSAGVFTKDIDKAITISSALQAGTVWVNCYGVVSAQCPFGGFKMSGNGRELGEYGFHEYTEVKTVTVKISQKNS
Outline: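 HCT-116 cells, 2 × 10⁵/well, grown overnight at 37 °C, 5% CO₂, then treated 24 h (vehicle DMSO). Aldefluor staining read in FITC channel by FACS for proportion of ALDH⁺ cells; DEAB-pretreated cells set baseline fluorescence.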

[8] = Toxicity in BALB/c mouse xenografted with human HCT116 cells assessed as effect on lung tissue at 60 to 90 mg/kg, po administered twice daily for 4 weeks and measured every 3 days by HE staining based assay; assay type: organism-based, HCT-116; details: in vivo, 672 h, dose 60-90 mg/kg
Outline: (§3)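 Male 5-week BALB/c nude mice (16−18 g), 0.2 mL of 5 × 10⁷ cells/mL HCT-116 injected into right armpit; at ~100 mm³ randomized, 5/group; intragastric 60 or 90 mg/kg twice daily for 4 weeks; tumor volume and body weight every 3 days; after sacrifice heart, liver, spleen, lung, kidney HE-stained.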

[9] = Toxicity in BALB/c mouse xenografted with human HCT116 cells assessed as effect on spleen tissue at 60 to 90 mg/kg, po administered twice daily for 4 weeks and measured every 3 days by HE staining based assay; assay type: organism-based, HCT-116; details: in vivo, 672 h, dose 60-90 mg/kg; outline: as §3
[10] = Cmax in Sprague-Dawley rat at 25 mg/kg, po measured up to 48 hrs by LC-MS/MS analysis; assay type: ADME, organism-based; design: route oral, dose 25 mg/kg, time <=48; details: in vivo
Outline: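 Overnight-fasted male SD rats (about 250−270 g), three per group, single oral 25 mg/kg; test compound suspended in 5% CMC-Na, control as sodium salt in phosphate buffer. Blood sampled 0.25–48 h, plasma by centrifugation, stored −40 °C, quantified by LC−MS/MS against plasma standard curve (3–3000 ng/mL) with internal standard; model-fitted PK parameters.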

[11] = target: Dual specificity protein kinase CLK2 (Homo sapiens, UniProt P49760); assay: Inhibition of human CLK2 incubated for 2 hrs
[12] = test system: HCT-116; assay: Effect on Wnt/beta-Catenin signaling in human HCT116 cells assessed as upregulation of DKK1 protein level after 24 hrs by Western blotting analysis; assay type: functional, cell-based; details: dose 5-20 µM; outline: as §1
[13] = test system: HCT-116; assay: Induction of apoptosis in human HCT116 cells assessed as early apoptotic cells at 10 uM after 24 hrs by annexin V-FITC/propidium iodide staining based flow cytometry (reference value: 1%); assay type: functional
[14] = test system: HCT-116; assay: Induction of apoptosis in human HCT116 cells assessed as late apoptotic cells at 5 uM after 24 hrs by annexin V-FITC/propidium iodide staining based flow cytometry (reference value: 5.1%); assay type: functional

Chain of Dual specificity protein kinase CLK2 (P49760 whole entry): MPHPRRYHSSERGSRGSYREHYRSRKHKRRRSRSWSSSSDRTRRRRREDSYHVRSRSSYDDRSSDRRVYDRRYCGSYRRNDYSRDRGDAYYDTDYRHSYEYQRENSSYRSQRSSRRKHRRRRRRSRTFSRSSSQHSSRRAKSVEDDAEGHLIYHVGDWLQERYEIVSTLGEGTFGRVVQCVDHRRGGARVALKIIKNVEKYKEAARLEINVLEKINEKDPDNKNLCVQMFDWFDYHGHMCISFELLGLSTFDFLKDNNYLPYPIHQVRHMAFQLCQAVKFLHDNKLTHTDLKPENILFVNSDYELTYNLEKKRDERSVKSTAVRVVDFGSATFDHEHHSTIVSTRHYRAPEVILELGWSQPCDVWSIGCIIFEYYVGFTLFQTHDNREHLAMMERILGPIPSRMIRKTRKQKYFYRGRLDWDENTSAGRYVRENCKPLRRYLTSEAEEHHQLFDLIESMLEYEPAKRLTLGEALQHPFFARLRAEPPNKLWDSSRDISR
Chain of Glycogen synthase kinase-3 beta (Homo sapiens) (P49841 whole entry, looked up): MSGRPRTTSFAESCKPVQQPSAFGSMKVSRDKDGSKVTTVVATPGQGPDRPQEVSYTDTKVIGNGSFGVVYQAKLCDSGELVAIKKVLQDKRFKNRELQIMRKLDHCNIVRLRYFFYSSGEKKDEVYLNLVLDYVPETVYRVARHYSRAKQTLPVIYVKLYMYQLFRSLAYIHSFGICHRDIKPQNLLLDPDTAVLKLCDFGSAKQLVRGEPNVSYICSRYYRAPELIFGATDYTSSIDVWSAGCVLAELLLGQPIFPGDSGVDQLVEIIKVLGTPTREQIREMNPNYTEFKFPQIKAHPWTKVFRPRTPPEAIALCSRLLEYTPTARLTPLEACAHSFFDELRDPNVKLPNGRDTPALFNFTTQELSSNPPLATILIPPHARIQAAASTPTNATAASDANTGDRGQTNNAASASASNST

Question: Which results are given for `O=C(NCCO)c1ccc2c(c1)nc(Nc1cccc(Cl)c1)c1ccncc12`?
Answer: Activity [1]: 22.72%; Tmax [2]: 2.33 h; inhibition [3]: Dose-Dependent Effect; IC50 [4]: 4.53 µM; IC50 [5]: 6.1 µM; Activity [6]: Active; inhibition [7]: 96%; Activity [8]: Non-Toxic; Activity [9]: Non-Toxic; Cmax [10]: 7020 ng/mL; IC50 [11]: 0.0327 µM; Activity [12]: Dose-Dependent Effect; Activity [13]: 12.6%; Activity [14]: 14.3%
